Laboratory results reported in ChEMBL document CHEMBL1148383, “Semisynthetic macrolide antibacterials derived from tylosin. Synthesis and structure-activity relationships of novel desmycosin analogues” (J Med Chem, 2004).
In brackets after ≈: the same amount, converted by molar mass.

Experiments:
Format in all cases: functional
Staphylococcus aureus [1] = experiment: Antibacterial activity against Staphylococcus aureus PSCB-0331
Outline: (§1)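 MICs were determined by broth microdilution following NCCLS guidelines. The test panel includes erythromycin-susceptible strains and erythromycin-resistant strains with constitutive or inducible MLSB phenotypes or with efflux resistance.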

Streptococcus pneumoniae = experiment: Antibacterial activity against Streptococcus pneumoniae PSCB-0541; outline: as §1
Streptococcus pyogenes [2] = experiment: Antibacterial activity against Streptococcus pyogenes PSCB-0543; outline: as §1
Haemophilus influenzae = experiment: Antibacterial activity against Haemophilus influenzae ATCC 49247; outline: as §1
Staphylococcus aureus [3] = experiment: Antibacterial activity against Staphylococcus aureus PSCB-0330; outline: as §1
Staphylococcus aureus [4] = experiment: Antibacterial activity against Staphylococcus aureus PSCB-0538; outline: as §1
Escherichia coli = experiment: Antibacterial activity against Escherichia coli ATCC […]; outline: as §1
Enterococcus faecalis = experiment: Antibacterial activity against Enterococcus faecalis ATCC 29212; outline: as §1
Streptococcus pyogenes [5] = experiment: Antibacterial activity against Streptococcus pyogenes PSCB-0545; outline: as §1
Staphylococcus aureus [6] = experiment: Antibacterial activity against Staphylococcus aureus ATCC 13709; outline: as §1

| MIC (Staphylococcus aureus [1]) | MIC (Streptococcus pneumoniae) | MIC (Streptococcus pyogenes [2]) | MIC (Haemophilus influenzae) | MIC (Staphylococcus aureus [3]) | MIC (Staphylococcus aureus [4]) | MIC (Escherichia coli) | MIC (Enterococcus faecalis) | MIC (Streptococcus pyogenes [5]) | MIC (Staphylococcus aureus [6]) | SMILES |
| --- | --- | --- | --- | --- | --- | --- | --- | --- | --- | --- |
| 2 µg/mL (≈ 2.17 µM) | 8 µg/mL (≈ 8.69 µM) | 64 µg/mL (≈ 69.6 µM) | 64 µg/mL (≈ 69.6 µM) | 64 µg/mL (≈ 69.6 µM) | 4 µg/mL (≈ 4.35 µM) | 64 µg/mL (≈ 69.6 µM) | 16 µg/mL (≈ 17.4 µM) | 1 µg/mL (≈ 1.09 µM) | 2 µg/mL (≈ 2.17 µM) | CC[C@H]1OC(=O)C[C@@H](O)[C@H](C)[C@@H](OC2OC(C)C(OC3CC(C)(O)C(O)C(C)O3)C(N(C)C)C2O)[C@@H](CC=O)C[C@@H](C)C(=O)CCC(C)C[C@@H]1COC1OC(C)C(O)C(OC)C1OC (some centres not stated) |
| – | – | – | – | > 128 µg/mL | – | > 128 µg/mL | – | – | – | CC[C@H]1OC(=O)C[C@H](O)[C@H](C)[C@@H](OC2OC(C)C(O)C(N(C)C)C2O)[C@@H](C/C=C/C(=O)OC)C[C@@H](C)C(=O)/C=C/C(C)=C/[C@@H]1COC1OC(C)C(O)C(OC)C1OC (some centres not stated) |
| 2 µg/mL (≈ 2.42 µM) | 32 µg/mL (≈ 38.7 µM) | 4 µg/mL (≈ 4.84 µM) | 128 µg/mL (≈ 155 µM) | > 128 µg/mL | 2 µg/mL (≈ 2.42 µM) | > 128 µg/mL | 4 µg/mL (≈ 4.84 µM) | 4 µg/mL (≈ 4.84 µM) | 2 µg/mL (≈ 2.42 µM) | CC[C@H]1O/C(O)=C/C(=O)[C@H](C)[C@@H](OC2OC(C)C(O)C(N(C)C)C2O)[C@@H](C/C=C/C(=O)OC)C[C@@H](C)C(=O)/C=C/C(C)=C/[C@@H]1COC1OC(C)C(O)C(OC)C1OC (some centres not stated) |
| 0.25 µg/mL (≈ 0.297 µM) | 2 µg/mL (≈ 2.38 µM) | 0.5 µg/mL (≈ 0.594 µM) | 4 µg/mL (≈ 4.75 µM) | > 128 µg/mL | 0.25 µg/mL (≈ 0.297 µM) | > 128 µg/mL | 1 µg/mL (≈ 1.19 µM) | 1 µg/mL (≈ 1.19 µM) | 0.5 µg/mL (≈ 0.594 µM) | CCOC(=O)/C=C/C[C@H]1C[C@@H](C)C(=O)/C=C/C(C)=C/[C@H](COC2OC(C)C(O)C(OC)C2OC)[C@@H](CC)OC(=O)C[C@@H](O)[C@H](C)[C@H]1OC1OC(C)C(O)C(N(C)C)C1O (some centres not stated) |
| > 128 µg/mL | > 128 µg/mL | > 128 µg/mL | 128 µg/mL (≈ 157 µM) | > 128 µg/mL | > 128 µg/mL | > 128 µg/mL | > 128 µg/mL | 128 µg/mL (≈ 157 µM) | > 128 µg/mL | CC[C@H]1OC(=O)C[C@@H](O)[C@H](C)[C@@H](OC2OC(C)C(O)C(N(C)C)C2O)[C@@H](C/C=C/C(=O)O)C[C@@H](C)C(=O)/C=C/C(C)=C/[C@@H]1COC1OC(C)C(O)C(OC)C1OC (some centres not stated) |
| 0.5 µg/mL (≈ 0.497 µM) | 4 µg/mL (≈ 3.98 µM) | 2 µg/mL (≈ 1.99 µM) | 8 µg/mL (≈ 7.96 µM) | > 128 µg/mL | 0.25 µg/mL (≈ 0.249 µM) | > 128 µg/mL | 2 µg/mL (≈ 1.99 µM) | 0.5 µg/mL (≈ 0.497 µM) | < 0.25 µg/mL | CCOC(=O)/C=C/C[C@H]1C[C@@H](C)C(=O)/C=C/C(C)=C/[C@H](COC2OC(C)C(O)C(OC)C2OC)[C@@H](CC)OC(=O)C[C@@H](OC(=O)Cc2ccc([N+](=O)[O-])cc2)[C@H](C)[C@H]1OC1OC(C)C(O)C(N(C)C)C1O (some centres not stated) |
| 32 µg/mL (≈ 41.6 µM) | 8 µg/mL (≈ 10.4 µM) | 32 µg/mL (≈ 41.6 µM) | > 128 µg/mL | > 128 µg/mL | 16 µg/mL (≈ 20.8 µM) | > 128 µg/mL | 8 µg/mL (≈ 10.4 µM) | 4 µg/mL (≈ 5.2 µM) | 8 µg/mL (≈ 10.4 µM) | CC[C@H]1O/C(O)=C/C(=O)[C@H](C)[C@@H](OC2OC(C)C(O)C(N(C)C)C2O)[C@@H](CC=O)C[C@@H](C)C(=O)/C=C/C(C)=C/[C@@H]1COC1OC(C)C(O)C(OC)C1OC (some centres not stated) |
| 32 µg/mL (≈ 32 µM) | 32 µg/mL (≈ 32 µM) | 32 µg/mL (≈ 32 µM) | 128 µg/mL (≈ 128 µM) | 128 µg/mL (≈ 128 µM) | 64 µg/mL (≈ 64 µM) | 128 µg/mL (≈ 128 µM) | 64 µg/mL (≈ 64 µM) | 16 µg/mL (≈ 16 µM) | 4 µg/mL (≈ 4 µM) | CCOC(=O)/C=C/C[C@H]1C[C@@H](C)C(=O)/C=C/C(C)=C/[C@H](COC2OC(C)C(O)C(OC)C2OC)[C@@H](CC)OC(=O)C[C@@H](NN(C(=O)OCC)C(=O)OCC)[C@H](C)[C@H]1OC1OC(C)C(O)C(N(C)C)C1O (some centres not stated) |
| 1 µg/mL (≈ 1.33 µM) | 2 µg/mL (≈ 2.65 µM) | 2 µg/mL (≈ 2.65 µM) | 4 µg/mL (≈ 5.31 µM) | > 128 µg/mL | 4 µg/mL (≈ 5.31 µM) | > 128 µg/mL | 8 µg/mL (≈ 10.6 µM) | 1 µg/mL (≈ 1.33 µM) | 0.5 µg/mL (≈ 0.663 µM) | CC[C@H]1OC(=O)/C=C\[C@H](C)[C@@H](OC2OC(C)C(O)C(N(C)C)C2O)[C@@H](CC=O)C[C@@H](C)C(=O)/C=C/C(C)=C/[C@@H]1COC1OC(C)C(O)C(OC)C1OC (some centres not stated) |

| SMILES | MIC (Staphylococcus aureus [1]) | MIC (Streptococcus pneumoniae) | MIC (Streptococcus pyogenes [2]) | MIC (Haemophilus influenzae) | MIC (Staphylococcus aureus [3]) | MIC (Staphylococcus aureus [4]) | MIC (Escherichia coli) | MIC (Enterococcus faecalis) | MIC (Streptococcus pyogenes [5]) | MIC (Staphylococcus aureus [6]) |
| --- | --- | --- | --- | --- | --- | --- | --- | --- | --- | --- |
| CC[C@H]1OC(=O)C[C@@H](O)[C@H](C)[C@@H](O[C@@H]2O[C@H](C)[C@@H](O[C@H]3C[C@@](C)(O)[C@@H](O)[C@H](C)O3)[C@H](N(C)C)[C@H]2O)[C@@H](CC=O)C[C@@H](C)C(=O)/C=C/C(C)=C/[C@@H]1CO[C@@H]1O[C@H](C)[C@@H](O)[C@@H](OC)[C@H]1OC [TYLOSIN] | 1 µg/mL (≈ 1.09 µM) | 0.5 µg/mL (≈ 0.546 µM) | 1 µg/mL (≈ 1.09 µM) | 8 µg/mL (≈ 8.73 µM) | > 128 µg/mL | 0.5 µg/mL (≈ 0.546 µM) | 64 µg/mL (≈ 69.9 µM) | 1 µg/mL (≈ 1.09 µM) | 0.5 µg/mL (≈ 0.546 µM) | 1 µg/mL (≈ 1.09 µM) |
